Laboratory results from publication PMC9727797 (Molecular Biology of the Cell, 2022).

Columns and labels:
[1] = target: T1, KIF15-N420 (Homo sapiens, UniProt Q9NS87); assay: ATP-dependent steady-state ATPase assay; assay type: biochemical; settings: 30 μM compound, 3 μM microtubules, fit ± 95% confidence interval
T1 sequence (Q9NS87 1-420 limits assumed): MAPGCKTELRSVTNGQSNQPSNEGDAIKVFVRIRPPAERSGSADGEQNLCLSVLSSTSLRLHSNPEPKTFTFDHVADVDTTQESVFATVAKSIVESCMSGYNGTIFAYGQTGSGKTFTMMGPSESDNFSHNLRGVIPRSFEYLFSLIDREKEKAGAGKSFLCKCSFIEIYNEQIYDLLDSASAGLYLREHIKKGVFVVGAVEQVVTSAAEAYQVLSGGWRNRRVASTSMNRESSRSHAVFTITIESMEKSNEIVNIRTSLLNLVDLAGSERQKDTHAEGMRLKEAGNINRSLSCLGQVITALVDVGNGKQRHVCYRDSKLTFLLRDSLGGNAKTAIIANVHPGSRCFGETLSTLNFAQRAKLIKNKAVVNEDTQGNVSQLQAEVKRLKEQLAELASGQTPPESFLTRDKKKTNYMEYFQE
Summary of the method: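 KIF15-N420 ATPase measured by NADH-coupled assay, with absorbance at 340 nm followed over time at 25°C. Rates were divided by active motor concentration. ATP was varied, with microtubules held at 3 μM. Test compound was 30 μM, or an equal volume of DMSO. Michaelis-Menten fits were weighted by 1/SEM, with n = 5–7 per concentration. kcat and Km are reported as fit ± 95% confidence interval.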

[2] = tested on: KIF15 on spindle microtubules in RPE-1 cells; assay: KIF15 on metaphase spindles; assay type: cell-based, human; settings: Fift-IN 25 µM, Munesib-1 50 µM
Summary of the method: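 RPE-1 cells on glass coverslips were treated overnight with test compound (25 or 50 µM) or DMSO in normal medium. Cells were fixed in 100% methanol at –20°C for 10 min. Staining used rabbit anti-KIF15 (1:2000, 1 h), FITC anti-α-tubulin (1:500, 30 min) and Hoechst 33342. Max-intensity z-projections were imaged.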

[3] = tested on: HeLa-derived KIRC-2 cells; assay: Preanaphase spindle monopolarity, HeLa-derived KIRC-2 cells; assay type: cell-based; settings: same concentrations as in KIRC-1 cells
[4] = target: T2, KIF15-N700 (Homo sapiens, UniProt Q9NS87); assay: Microtubule binding to coverslip via KIF15 in gliding assay; settings: 1 min postdrug addition; 24 µM Munesib-1 or 100 µM Fift-IN
T2 sequence (Q9NS87 1-700 limits assumed): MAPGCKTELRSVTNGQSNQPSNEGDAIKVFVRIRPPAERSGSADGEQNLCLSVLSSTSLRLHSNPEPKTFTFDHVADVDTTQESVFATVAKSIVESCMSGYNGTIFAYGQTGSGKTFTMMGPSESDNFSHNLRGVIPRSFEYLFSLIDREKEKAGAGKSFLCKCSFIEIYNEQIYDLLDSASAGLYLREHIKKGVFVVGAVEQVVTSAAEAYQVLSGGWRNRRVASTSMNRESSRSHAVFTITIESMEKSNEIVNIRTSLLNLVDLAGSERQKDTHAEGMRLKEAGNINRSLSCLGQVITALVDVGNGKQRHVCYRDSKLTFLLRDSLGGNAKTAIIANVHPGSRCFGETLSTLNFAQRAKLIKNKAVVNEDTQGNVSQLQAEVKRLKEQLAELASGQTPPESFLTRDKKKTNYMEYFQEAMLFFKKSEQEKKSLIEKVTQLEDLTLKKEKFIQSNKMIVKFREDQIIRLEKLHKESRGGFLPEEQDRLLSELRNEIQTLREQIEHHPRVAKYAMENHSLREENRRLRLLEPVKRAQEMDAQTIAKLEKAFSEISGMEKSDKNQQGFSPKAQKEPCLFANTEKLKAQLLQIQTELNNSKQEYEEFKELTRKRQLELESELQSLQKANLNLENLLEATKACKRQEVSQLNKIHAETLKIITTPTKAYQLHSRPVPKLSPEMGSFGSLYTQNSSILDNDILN
Summary of the method: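 During KIF15-N700 gliding assays, microtubules bound to the coverslip were counted immediately before adding drug and after 1 min of incubation. Test compound was 24 µM or 100 µM; DMSO served as control. Results are expressed as the percentage of microtubules remaining bound.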

[5] = target: T3, K560, a truncated form of kinesin-1 (Homo sapiens, UniProt P33176); assay: Microtubule gliding assay, K560; assay type: biochemical; settings: 24 µM Munesib-1 or 100 µM Fift-IN
T3 sequence (P33176 1-560 limits assumed): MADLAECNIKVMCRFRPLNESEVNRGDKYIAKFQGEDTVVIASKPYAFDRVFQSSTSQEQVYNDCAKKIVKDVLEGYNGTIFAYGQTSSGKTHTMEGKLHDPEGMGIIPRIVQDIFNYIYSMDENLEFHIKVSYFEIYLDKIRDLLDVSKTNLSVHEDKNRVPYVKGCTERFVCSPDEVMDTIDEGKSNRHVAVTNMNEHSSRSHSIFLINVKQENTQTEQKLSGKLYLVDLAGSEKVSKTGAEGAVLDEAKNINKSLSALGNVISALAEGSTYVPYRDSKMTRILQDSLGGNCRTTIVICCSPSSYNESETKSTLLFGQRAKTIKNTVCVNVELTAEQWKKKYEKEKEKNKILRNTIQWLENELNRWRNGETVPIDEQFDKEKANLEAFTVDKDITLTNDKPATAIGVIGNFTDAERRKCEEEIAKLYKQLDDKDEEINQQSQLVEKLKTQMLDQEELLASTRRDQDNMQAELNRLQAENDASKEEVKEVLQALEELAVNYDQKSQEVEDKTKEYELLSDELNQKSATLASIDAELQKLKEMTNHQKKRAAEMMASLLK
Summary of the method: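 Gliding assays with other motors used His6-Eg5, His6-EGFP-HSET or K560 (truncated kinesin-1), with test compound at 24 µM or 100 µM. Frames were captured every 5 s for 1 min at 100×. Velocity was the distance travelled in 1 min, from ≥15 microtubules at each of three locations (n ≥ 50 per slide).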

- kcat, ATP-dependent ATPase [1]: 2.6 ± 0.4 s^–1
- microtubules remaining bound to the coverslip via KIF15 [4]: little effect on binding
- inhibition of microtubule gliding, K560 [5]: neither substantially inhibited
Compound: COC(=O)c1ccc2c(c1)N(C)S(=O)(=O)c1cnc(SC)nc1-2 [Munesib-1, Methyl 6-methyl-2-(methylthio)-6H-benzo[c]pyrimido[4,5-e][1,2]thiazine-8-carboxylate 5,5-dioxide]
- amount of KIF15 on metaphase spindle [2]: little effect
- effect on monopolarity index [3]: failed to substantially increase the monopolarity index
